AI-2 QS mod = Vibrio harveyi AI-2 quorum sensing modulation; Vibrio harveyi JMH597 AI-2 luminescence/OD600 ratio, 9 h; stronger effect = lower value; strain lacks LuxN and CqsS sensors; 0 = neutral-control median; activity change, % at 7.5 µM; hit rate 0.4% among 300,000; in the data active means activity change below about -75%, passing the limit was not always enough; inconclusive means no clear call, values can overlap the other calls;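 further: luminescence divided by OD600 gain over 9 h not by final OD600 alone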
proKLK7 act = activators of human kallikrein-7 zymogen. P49862. hit rate 0.9% among 370,000. purified proKLK7, EDANS-DABCYL substrate fluorescence; 100% is mature enzyme control, 0% vehicle. activation, % at 7 µM. AID 652039;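 active means activation above the mean of all tested compounds plus 3 SD, computed per campaign excluding outliers beyond control limits, cut at about 13% in these data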
Runt-CBFb FRET = blocks binding of human RUNX1 Runt domain to CBFb. hit rate 0.46% among 220,000. Q01196+Q13951. AID 1496. inhibition, % at 20 µM. Cerulean-Runt/Venus-CBFb FRET ratio 530/480, 1 h;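 active means inhibition over about 50% at 20 µM in the single-dose screen, limit read from the data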;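 further: 0% = DMSO wells and 100% = excess unlabeled CBFb competitor control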
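Reagent – Venus-CBFb binding partner, 100 nM · Assay system – Cerulean-tagged RUNX1 Runt domain (FRET donor) fusion protein · Input – 100 nM per protein · Incubation – two 1 h room-temperature incubations shielded from light · Measured by – FRET fluorescence · Medium – Tris buffer pH 7.5 with salts and BSA · Benchmarks – unlabeled CBFb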
Runt-SMMHC FRET = blocks binding of human RUNX1 Runt domain to CBFb-SMMHC. AID 1434. hit rate 0.74% among 220,000. Q01196+Q13951. inhibition, % at 20 µM. Cerulean-Runt/Venus-CBFb-SMMHC FRET ratio 530/480, 1 h;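 active means mean inhibition across duplicate retests at 20 µM reaching about 50%, limit read from the data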;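 further: 0% = DMSO wells and 100% = wells with excess untagged CBFb-SMMHC; inhibitors lower the FRET ratio by blocking Runt binding to CBFb-SMMHC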
Wee1 stabilizer = human Wee1 degradation inhibition, primary screen | reporter increase, % at 5 µM | hit rate 1.2% among 220,000 | HeLa Luc-Wee1K328M stability, luciferase luminescence; 100% = proteasome inhibitor MG132 effect;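 active means activation above the mean of all tested compounds plus 3 SD, set per screening run, cut at about 8.8% in these data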;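 further: cells exposed to compound for 20 h before luminescence read; 0% = DMSO alone and 100% = MG132 at 30 µM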
Target sequence (P30291 whole entry K328M): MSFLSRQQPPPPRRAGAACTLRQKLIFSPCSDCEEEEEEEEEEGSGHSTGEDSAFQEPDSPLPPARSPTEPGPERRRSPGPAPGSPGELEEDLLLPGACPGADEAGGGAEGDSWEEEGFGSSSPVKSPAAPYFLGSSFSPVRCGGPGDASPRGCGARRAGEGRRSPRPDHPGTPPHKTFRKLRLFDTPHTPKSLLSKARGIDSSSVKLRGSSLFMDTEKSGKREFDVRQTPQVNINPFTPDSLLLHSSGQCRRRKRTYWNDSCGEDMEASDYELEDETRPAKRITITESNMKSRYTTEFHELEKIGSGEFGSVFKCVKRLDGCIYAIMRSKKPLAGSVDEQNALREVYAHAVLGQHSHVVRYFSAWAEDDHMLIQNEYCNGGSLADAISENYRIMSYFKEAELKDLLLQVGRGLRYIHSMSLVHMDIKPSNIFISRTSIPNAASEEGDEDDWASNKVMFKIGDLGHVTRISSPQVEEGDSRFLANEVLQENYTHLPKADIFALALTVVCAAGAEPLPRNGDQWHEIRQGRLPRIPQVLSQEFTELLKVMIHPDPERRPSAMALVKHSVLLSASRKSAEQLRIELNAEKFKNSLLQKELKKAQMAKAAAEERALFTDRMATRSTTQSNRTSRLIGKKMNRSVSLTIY
RanGTP-Imp inh = inhibitors of RanGTP-importin-beta interaction, primary screen, biochemical, FRET, CFP-Ran, YFP-importin-beta, homogeneous; AID 2216; cell-free CFP-Ran/YFP-importin-beta FRET ratio; hit rate 1.1% among 300,000; inhibition, % (no concentration beside the values);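 active means more than half of the replicate wells show a fall in the fluorescence ratio signal beyond about 16%, limit read from the data, passing the limit was not always enough; inconclusive means exactly half of the replicate wells pass the set limit; inactive means fewer than half of replicates pass the limit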;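 further: 0% = DMSO wells and 100% = Ran loaded with GDP instead of GTP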
Starred values were filed as active, the others as inactive; ? = inconclusive; . = no result given. The list is not random: actives were taken first. Their share in the collection is about 2.9%.

SMILES	AI-2 QS mod	proKLK7 act	Runt-CBFb FRET	Runt-SMMHC FRET	Wee1 stabilizer	RanGTP-Imp inh
CCC1(CCC(C)C)C(=O)NC(=S)NC1=O	.	0.0	.	.	.	.
COC(C)(C)CCCC(C)C/C=C/C(C)=C/C(=O)OC(C)C (stereo not given)	.	-1.0	.	.	.	.
Cn1c(O)c(/C=C/C=Nc2ccccc2)c(=O)n(C)c1=O	15.8	0.3	34.8	69.0*	6.0	33.0*
O=c1[nH]c(=O)n(CCC2=CCCCC2)c(O)c1C=NCCCn1ccnc1	27.5	-0.2	-3.2	3.3	-2.7	0.0
CCCCn1c(O)c(/C=C/C=Nc2ccccc2)c(=O)[nH]c1=O	27.2	0.4	47.3	64.3*	0.1	41.4*
C=CCCC1(CC(C)C)C(=O)NC(=S)NC1=O	.	-0.1	.	.	.	.
CCCCn1c(=O)c(C(=O)NCc2ccco2)c(O)c2ccccc21	17.6	0.2	-3.5	2.8	-4.1	-2.8
N=Cc1c(O)n(-c2ccccc2)c(=O)n(-c2ccccc2)c1=O	19.7	-0.1	-0.2	-2.9	0.5	-2.8
CCn1nc(-c2ccccc2)nc2c(=O)n(C)c(=O)nc1-2	-92.5*	.	-37.7	-126.9	-0.4	-30.1
CC(=O)c1c(C)n(CC2CCCO2)c2ccc(O)cc12 (stereo not given)	-4.2	-0.2	-0.3	-1.0	6.5	0.1
COc1cc2oc(=O)c(CC(=O)N3C[C@H]4C[C@@H](C3)c3cccc(=O)n3C4)c(C)c2cc1Cl	.	-0.2	.	.	.	.
Nc1ccccc1-[n+]1c(-c2ccccc2)cc(-c2ccccc2)cc1-c1ccccc1	6.1	-0.3	0.7	-4.2	-2.9	41.5*
CO[C@H]1C=C2CCN(C)[C@H]2C2c3cc4c(cc3C(=O)O[C@@H]21)OCO4 (stereo not given in full)	.	-0.2	.	.	.	.
C=CC(=O)OCCO	.	0.0	.	.	.	.
C/C(=C\c1ccc(N(C)C)cc1)[N+](=O)[O-]	-90.8*	-0.1	-8.1	-19.8	-0.1	0.6
Cc1ccc2c(c1)=C/C(=C\c1c(O)[nH]c(=S)[nH]c1=O)C(=O)N=2	22.8	.	40.4	23.9	-0.8	-11.4
CC(C)OC(=O)c1c(N)n(Cc2ccco2)c2nc3ccccc3nc12	18.9	7.4	.	.	1.5	?
CCCCn1c(O)c(/C=N/NC(=O)c2ccncc2)c(=O)[nH]c1=S	9.6	-1.9	61.7*	82.5*	0.3	4.9
C[C@]12CC[C@H]3[C@@H](CCC4=CC(=O)CC[C@@H]43)[C@@H]1CC[C@@H]2O	.	-0.7	.	.	.	.
O=C(O)CCC(=O)NCCC1=c2ccccc2=N/C1=C\c1c(O)n(Cc2ccc(F)cc2)c(=S)[nH]c1=O	37.6	2.8	14.4	57.7*	-0.1	1.3
O=C1NC(=O)C(CCc2ccncc2)(Cc2ccc(OCc3ccccc3)cc2)C(=O)N1	1.7	0.6	-2.0	1.4	8.8*	-2.8
C=CCn1c(O)c(C(C)=NC2CCN(Cc3ccccc3)CC2)c(=O)[nH]c1=O	10.0	-1.0	-0.2	0.2	10.7*	8.3
Cc1ccc2cc(C=C(C#N)C#N)c(Cl)nc2c1	19.3	12.4	-3.8	-18.4	1.1	50.8*
COc1ccc(Cn2c(N)c(C(=O)NCc3ccco3)c3nc4ccccc4nc32)cc1OC	.	-18.0	17.2	57.2*	2.5	.
CC1CC2CC(=O)CCC2(C)C2CCC3(C)C(O)CCC3C12 (stereo not given)	.	-0.8	.	.	.	.
SMILES	AI-2 QS mod	proKLK7 act	Runt-CBFb FRET	Runt-SMMHC FRET	Wee1 stabilizer	RanGTP-Imp inh
COc1ccc(N=Cc2c(O)n(-c3ccc(C)cc3)c(=O)[nH]c2=O)cc1	9.5	0.1	34.8	64.4*	-3.4	-31.1
CN1CC=C2C(C#N)=C(N)C(C#N)(C#N)C(c3ccncc3)C2C1 (stereo not given)	11.3	.	23.2	62.0	-0.7	44.9*
Cn1c(O)c(/C=N/NC(=O)c2ccncc2)c(=O)[nH]c1=S	-1.3	-3.8	32.1	70.7*	2.7	6.4
Cc1ncoc1C(=O)NCC1=C(c2ccc3ccccc3c2)C[C@@H]2CC[C@H]1N2Cc1ccco1	.	-0.1	.	.	.	.
CCCNC(=O)c1c(N)n(Cc2ccc3c(c2)OCO3)c2nc3ccccc3nc12	12.9	.	5.3	20.2	-0.8	.
O=C(Nc1ccc(F)cc1)N1CC2CC(C1)c1cccc(=O)n1C2 (stereo not given)	9.6	-0.6	.	-4.3	-1.5	21.4*
CC(C)OCCCNC(=O)c1c(N)n(Cc2cccs2)c2nc3ccccc3nc12	10.0	-57.0	15.9	80.8*	0.3	80.2*
CCOC(=O)N1CCN(C(C)C(=O)c2c[nH]c3ccccc23)CC1 (stereo not given)	-16.3	0.2	1.4	1.8	-1.6	1.4
Cc1cc(N2CCCC2)ccc1C=C(C#N)C#N	23.5	-0.1	-85.6	-161.6	4.5	-0.4
CC(C)=CCN1CC[C@@]2(C)c3cc(O)ccc3C[C@@H]1C2C (stereo not given in full)	.	-0.6	.	.	.	.
CCCCCn1c(NC(=O)c2ccco2)c(C(=O)OCC)c2nc3ccccc3nc21	-23.4	.	30.4	102.0*	0.0	79.4*
COCCOC(=O)c1c(N)n(Cc2ccco2)c2nc3ccccc3nc12	-3.4	8.5	.	74.3	1.6	19.5*
C=CC[N+]1(C)CC[C@]23c4c5ccc(O)c4O[C@H]2C(=O)CC[C@@]3(O)[C@H]1C5 (stereo not given in full)	28.5	0.2	.	.	.	1.0
COC(=O)c1c(N)n(Cc2ccc(OC)cc2)c2nc3ccccc3nc12	.	-6.2	47.4	118.5*	-0.1	.
COCCCNC(=O)c1c(NC(=O)c2ccco2)n(Cc2ccccc2)c2nc3ccccc3nc12	16.8	-13.8	42.2	.	3.6	44.0*
CCOC(=O)c1c(C)n(CCN2CCN(C)CC2)c2ccc(OC)cc12	-0.7	.	-1.8	-0.2	-0.5	-0.7
CN1C(=O)CN=C(c2ccccc2)c2cc([N+](=O)[O-])ccc21	.	.	1.5	-3.3	-3.1	.
O=C(C1CC(c2ccc(Cl)c(Cl)c2)=NO1)N1CCC2(CC1)OCCO2 (stereo not given)	15.4	0.3	0.5	0.8	9.8*	-3.0
OC(c1cccc(Cl)c1)(c1cccc(Cl)c1)C1CN2CCC1CC2 (stereo not given)	2.0	0.4	-0.2	-2.1	-0.7	6.5
CN=C(SCc1ccccc1)c1c(O)n(C)c(=O)n(C)c1=O	19.8	-0.5	0.4	2.3	9.3*	1.6
CCCCCn1c(=O)c(C(=O)NCc2ccco2)c(O)c2ccccc21	28.0	0.1	0.8	2.6	-0.6	1.2
CC(=O)C1=C(C)OC2=C(C(=O)CCC2)[C@@]12C(=O)N(C)c1ccccc12	.	0.2	.	.	.	.
COc1ccc2c(c1)c(C(=O)O)c(C)n2CC(C)C	20.4	-0.3	-1.6	-1.6	-0.3	7.1

Screening data as filed in PubChem.
